In ChEMBL document CHEMBL1275272, “Synthesis, characterization and antimicrobial activity of some disubstituted 1,3,4-oxadiazoles carrying 2-(aryloxymethyl)phenyl moiety” (2010):
Converted amounts (≈) assume the structure as drawn.

Key:
Type in all cases: functional
Talaromyces marneffei = test: Antifungal activity against Penicillium marneffei after 16 to 18 hrs by serial dilution method; conditions: for MIC: Talaromyces marneffei
How it was run: (§1)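 The test compound was dissolved in DMF and serially diluted. A standard drop of the prepared microbial culture was added to each dilution, and tubes were incubated at 37 °C for 16–18 h. MIC was taken as the highest dilution that stayed clear with no visible turbidity.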

Aspergillus flavus = test: Antifungal activity against Aspergillus flavus after 16 to 18 hrs by serial dilution method; conditions: for MIC: Aspergillus flavus; how it was run: as §1
[1] = tested on: Trichophyton mentagrophytes; test: Antifungal activity against Trichophyton mentagrophytes after 16 to 18 hrs by serial dilution method; conditions: for MIC: Trichophyton mentagrophytes
Aspergillus fumigatus = test: Antifungal activity against Aspergillus fumigatus after 16 to 18 hrs by serial dilution method; conditions: for MIC: Aspergillus fumigatus
Pseudomonas aeruginosa = test: Antibacterial activity against Pseudomonas aeruginosa after 16 to 18 hrs by serial dilution method; conditions: for MIC: Pseudomonas aeruginosa; how it was run: as §1
Staphylococcus aureus = test: Antibacterial activity against Staphylococcus aureus after 16 to 18 hrs by serial dilution method; conditions: for MIC: Staphylococcus aureus; how it was run: as §1
Klebsiella pneumoniae = test: Antibacterial activity against Klebsiella pneumoniae after 16 to 18 hrs by serial dilution method; conditions: for MIC: Klebsiella pneumoniae
Escherichia coli = test: Antibacterial activity against Escherichia coli after 16 to 18 hrs by serial dilution method; conditions: for MIC: Escherichia coli; how it was run: as §1

MIC (Talaromyces marneffei) [µg/mL]	MIC (Aspergillus flavus) [µg/mL]	MIC [1] [µg/mL]	MIC (Aspergillus fumigatus) [µg/mL]	MIC (Pseudomonas aeruginosa) [µg/mL]	MIC (Staphylococcus aureus) [µg/mL]	MIC (Klebsiella pneumoniae) [µg/mL]	MIC (Escherichia coli) [µg/mL]	SMILES	inhibition zone (IZ) (Talaromyces marneffei) [mm]	inhibition zone (IZ) (Aspergillus flavus) [mm]	inhibition zone (IZ) [1] [mm]	inhibition zone (IZ) (Aspergillus fumigatus) [mm]	inhibition zone (IZ) (Pseudomonas aeruginosa) [mm]	inhibition zone (IZ) (Staphylococcus aureus) [mm]	inhibition zone (IZ) (Klebsiella pneumoniae) [mm]	inhibition zone (IZ) (Escherichia coli) [mm]
6.25 (≈ 13.3 µM)	6.25 (≈ 13.3 µM)	6.25 (≈ 13.3 µM)	6.25 (≈ 13.3 µM)	6.25 (≈ 13.3 µM)	6.25 (≈ 13.3 µM)	6.25 (≈ 13.3 µM)	6.25 (≈ 13.3 µM)	Cc1ccccc1OCc1ccccc1-c1nn(CNc2cccc(C(F)(F)F)c2)c(=S)o1	16	16	16	16	16	16	16	16
25 (≈ 66.3 µM)	25 (≈ 66.3 µM)	25 (≈ 66.3 µM)	25 (≈ 66.3 µM)	25 (≈ 66.3 µM)	25 (≈ 66.3 µM)	25 (≈ 66.3 µM)	25 (≈ 66.3 µM)	Cc1cccc(OCc2ccccc2-c2nnc(-c3ccc(Cl)cc3)o2)c1	<10	<10	<10	<10	<10	<10	<10	<10
6.25 (≈ 17.3 µM)	6.25 (≈ 17.3 µM)	6.25 (≈ 17.3 µM)	6.25 (≈ 17.3 µM)	6.25 (≈ 17.3 µM)	6.25 (≈ 17.3 µM)	6.25 (≈ 17.3 µM)	6.25 (≈ 17.3 µM)	Cc1ccccc1OCc1ccccc1-c1nnc(-c2ccccc2F)o1	16	16	16	16	16	16	16	16
25 (≈ 59.3 µM)	25 (≈ 59.3 µM)	25 (≈ 59.3 µM)	25 (≈ 59.3 µM)	25 (≈ 59.3 µM)	25 (≈ 59.3 µM)	25 (≈ 59.3 µM)	25 (≈ 59.3 µM)	Cc1ccccc1OCc1ccccc1-c1nnc(-c2cccc(Br)c2)o1	<10	<10	<10	<10	<10	<10	<10	<10
25 (≈ 46.8 µM)	25 (≈ 46.8 µM)	25 (≈ 46.8 µM)	25 (≈ 46.8 µM)	25 (≈ 46.8 µM)	25 (≈ 46.8 µM)	25 (≈ 46.8 µM)	25 (≈ 46.8 µM)	Cc1cccc(OCc2ccccc2-c2nn(CNc3ccc(Cl)cc3C(=O)C(F)(F)F)c(=S)o2)c1	<10	<10	<10	<10	<10	<10	<10	<10
12.5 (≈ 31.4 µM)	12.5 (≈ 31.4 µM)	12.5 (≈ 31.4 µM)	12.5 (≈ 31.4 µM)	12.5 (≈ 31.4 µM)	12.5 (≈ 31.4 µM)	12.5 (≈ 31.4 µM)	12.5 (≈ 31.4 µM)	Cc1ccccc1OCc1ccccc1-c1nn(CN2CCOCC2)c(=S)o1	11	11	11	11	11	11	11	11
6.25 (≈ 13.7 µM)	6.25 (≈ 13.7 µM)	12.5 (≈ 27.3 µM)	6.25 (≈ 13.7 µM)	6.25 (≈ 13.7 µM)	6.25 (≈ 13.7 µM)	6.25 (≈ 13.7 µM)	12.5 (≈ 27.3 µM)	Cc1ccccc1OCc1ccccc1-c1nnc(SCc2ccc(Cl)cc2Cl)o1	16	16	11	16	16	16	16	11
25 (≈ 63.5 µM)	25 (≈ 63.5 µM)	25 (≈ 63.5 µM)	25 (≈ 63.5 µM)	25 (≈ 63.5 µM)	25 (≈ 63.5 µM)	25 (≈ 63.5 µM)	25 (≈ 63.5 µM)	Cc1ccccc1OCc1ccccc1-c1nnc(-c2cccc3ncccc23)o1	<10	<10	<10	<10	<10	<10	<10	<10
6.25 (≈ 16.4 µM)	6.25 (≈ 16.4 µM)	6.25 (≈ 16.4 µM)	6.25 (≈ 16.4 µM)	6.25 (≈ 16.4 µM)	6.25 (≈ 16.4 µM)	6.25 (≈ 16.4 µM)	6.25 (≈ 16.4 µM)	Fc1ccccc1-c1nnc(-c2ccccc2COc2ccc(Cl)cc2)o1	16	16	16	16	16	16	16	16
25 (≈ 73 µM)	25 (≈ 73 µM)	25 (≈ 73 µM)	25 (≈ 73 µM)	25 (≈ 73 µM)	25 (≈ 73 µM)	25 (≈ 73 µM)	25 (≈ 73 µM)	Cc1ccccc1OCc1ccccc1-c1nnc(-c2ccccc2)o1	<10	<10	<10	<10	<10	<10	<10	<10
25 (≈ 60.4 µM)	25 (≈ 60.4 µM)	25 (≈ 60.4 µM)	25 (≈ 60.4 µM)	25 (≈ 60.4 µM)	25 (≈ 60.4 µM)	25 (≈ 60.4 µM)	25 (≈ 60.4 µM)	Clc1ccc(OCc2ccccc2-c2nnc(-c3cccc4ncccc34)o2)cc1	<10	<10	<10	<10	<10	<10	<10	<10
25 (≈ 73 µM)	25 (≈ 73 µM)	25 (≈ 73 µM)	25 (≈ 73 µM)	25 (≈ 73 µM)	25 (≈ 73 µM)	25 (≈ 73 µM)	25 (≈ 73 µM)	Cc1cccc(OCc2ccccc2-c2nnc(-c3ccccc3)o2)c1	<10	<10	<10	<10	<10	<10	<10	<10
25 (≈ 72.1 µM)	25 (≈ 72.1 µM)	25 (≈ 72.1 µM)	25 (≈ 72.1 µM)	25 (≈ 72.1 µM)	25 (≈ 72.1 µM)	25 (≈ 72.1 µM)	25 (≈ 72.1 µM)	CCSc1nnc(-c2ccccc2COc2ccc(Cl)cc2)o1	<10	<10	<10	<10	<10	<10	<10	<10
12.5 (≈ 31.1 µM)	12.5 (≈ 31.1 µM)	12.5 (≈ 31.1 µM)	6.25 (≈ 15.5 µM)	12.5 (≈ 31.1 µM)	12.5 (≈ 31.1 µM)	12.5 (≈ 31.1 µM)	12.5 (≈ 31.1 µM)	Cc1cccc(CSc2nnc(-c3ccccc3COc3cccc(C)c3)o2)c1	11	11	11	16	11	11	11	11
12.5 (≈ 31.4 µM)	12.5 (≈ 31.4 µM)	12.5 (≈ 31.4 µM)	12.5 (≈ 31.4 µM)	12.5 (≈ 31.4 µM)	12.5 (≈ 31.4 µM)	12.5 (≈ 31.4 µM)	12.5 (≈ 31.4 µM)	Cc1cccc(OCc2ccccc2-c2nn(CN3CCOCC3)c(=S)o2)c1	11	11	11	11	11	11	11	11
25 (≈ 64.4 µM)	25 (≈ 64.4 µM)	25 (≈ 64.4 µM)	25 (≈ 64.4 µM)	25 (≈ 64.4 µM)	25 (≈ 64.4 µM)	25 (≈ 64.4 µM)	25 (≈ 64.4 µM)	Cc1ccccc1OCc1ccccc1-c1nnc(SCc2ccccc2)o1	<10	<10	<10	<10	<10	<10	<10	<10
6.25 (≈ 17.3 µM)	6.25 (≈ 17.3 µM)	6.25 (≈ 17.3 µM)	6.25 (≈ 17.3 µM)	6.25 (≈ 17.3 µM)	6.25 (≈ 17.3 µM)	6.25 (≈ 17.3 µM)	6.25 (≈ 17.3 µM)	Cc1ccc(OCc2ccccc2-c2nnc(-c3ccccc3F)o2)cc1	16	16	16	16	16	16	16	16
